Measured values taken from ChEMBL document CHEMBL1158173, “Carbodithioic acid esters of fluoxetine, a novel class of dual-function spermicides” (2008).
In brackets after ≈: the same amount, converted by molar mass. Activity calls are given as the source filed them. No cut-off for these calls is given here.

How the values were obtained:
Type in all cases: functional
Cryptococcus neoformans = assay: Antifungal activity against Cryptococcus neoformans after 48 hrs by broth microdilution technique
Sperm = assay: (§1) Spermicidal activity in liquefied human semen assessed as drug level required to kill 100% sperm in 20 seconds
Candida albicans [1] = assay: Antifungal activity against Candida albicans after 48 hrs by broth microdilution technique
Aspergillus fumigatus = assay: Antifungal activity against Aspergillus fumigatus after 48 hrs by broth microdilution technique
[2] = system: Trichophyton mentagrophytes; assay: Antifungal activity against Trichophyton mentagrophytes after 48 hrs by broth microdilution technique
Candida parapsilosis [3] = assay: (§2) Antifungal activity against Candida parapsilosis ATCC 22019 after 48 hrs by broth microdilution technique; conditions: for MIC: Lodderomyces parapsilosis, ATCC 22019, 48 h
Sporothrix schenckii = assay: Antifungal activity against Sporothrix schenckii after 48 hrs by broth microdilution technique
[4] = as §1
Trichomonas vaginalis = assay: Antitrichomonas activity against Trichomonas vaginalis after 48 hrs by trypan blue staining
Summary of the method: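 Trichomonas vaginalis was grown in TYM medium and used in log phase, one day after routine subculture. Compounds in DMSO stock were serially diluted in TYM medium, with DMSO/TYM as vehicle control. Wells received 5 × 10³ trophozoites and were incubated anaerobically at 37 °C. Viability was scored daily by trypan blue and cell counts, and MIC was read at 48 h. Finer dilutions were then retested, and the final MIC was taken from a concentration versus viable-trophozoite-number curve.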

Candida albicans [5] = assay: Antifungal activity against Candida albicans ATCC 6019 after 48 hrs by broth microdilution technique; conditions: ATCC 6019, 48 h
Candida albicans [6] = assay: Antifungal activity against Candida albicans MTCC 183 after 48 hrs by broth microdilution technique; conditions: MTCC 183, 48 h
Candida albicans [7] = assay: Antifungal activity against Candida albicans ATCC 10231 after 48 hrs by broth microdilution technique; conditions: ATCC 10231, 48 h
Candida albicans [8] = assay: Antifungal activity against Candida albicans ATCC 10453 after 48 hrs by broth microdilution technique; conditions: ATCC 10453, 48 h
Candida parapsilosis [9] = assay: as §2; conditions: Lodderomyces parapsilosis, ATCC 22019, 48 h
Candida albicans [10] = assay: Antifungal activity against Candida albicans MTCC 1346 after 48 hrs by broth microdilution technique; conditions: MTCC 1346, 48 h
Candida albicans [11] = assay: Antifungal activity against Candida albicans ATCC 66027 after 48 hrs by broth microdilution technique; conditions: ATCC 66027, 48 h
Pichia kudriavzevii = assay: Antifungal activity against Candida krusei ATCC 6258 after 48 hrs by broth microdilution technique; conditions: ATCC 6258, 48 h

SMILES | Activity (Cryptococcus neoformans) | Activity (Sperm) | Activity (Candida albicans [1]) | MIC (Aspergillus fumigatus) [µg/mL] | Activity [2] | Activity (Candida parapsilosis [3]) | Activity (Sporothrix schenckii) | Activity (Aspergillus fumigatus) | MIC [2] [µg/mL] | MIC (Candida parapsilosis [3]) [µg/mL] | MEC [4] [%] | MIC (Candida albicans [1]) [µg/mL] | MIC (Trichomonas vaginalis) [µg/mL] | MIC (Cryptococcus neoformans) [µg/mL] | MIC (Sporothrix schenckii) [µg/mL] | also measured
CN(CCC(Oc1ccc(C(F)(F)F)cc1)c1ccccc1)C(=S)SCC(O)CN1CCOCC1 (configuration not stated) | inactive | inactive | inactive | 50 (≈ 94.6 µM) | inactive | inactive | inactive |  |  |  |  |  |  |  |  | 
CN(CCC(Oc1ccc(C(F)(F)F)cc1)c1ccccc1)C(=S)SCC(O)CN1CCCCC1 (configuration not stated) | inactive | inactive | inactive |  |  |  | inactive | inactive | 50 (≈ 94.9 µM) | 50 (≈ 94.9 µM) |  |  |  |  |  | 
CN(CCC(Oc1ccc(C(F)(F)F)cc1)c1ccccc1)C(=S)SCC(O)CN1CCCCCC1 (configuration not stated) | inactive |  |  | 25 (≈ 46.2 µM) |  |  | inactive |  | 25 (≈ 46.2 µM) | 50 (≈ 92.5 µM) | 0.5 | 50 (≈ 92.5 µM) | > 200 |  |  | 
CNCCC(Oc1ccc(C(F)(F)F)cc1)c1ccccc1 (configuration not stated) [FLUOXETINE] |  |  |  |  |  |  |  | inactive | 50 (≈ 162 µM) | 50 (≈ 162 µM) |  | 50 (≈ 162 µM) | 28 (≈ 90.5 µM) | 25 (≈ 80.8 µM) | 50 (≈ 162 µM) | 
CN(CCC(Oc1ccc(C(F)(F)F)cc1)c1ccccc1)CC(O)CSC(=S)N1CCCCCC1 (configuration not stated) | inactive | inactive | inactive |  | inactive | inactive | inactive | inactive |  |  |  |  |  |  |  | 
CN(CCC(Oc1ccc(C(F)(F)F)cc1)c1ccccc1)CC(O)CSC(=S)N1CCOCC1 (configuration not stated) | inactive | inactive | inactive |  |  |  |  | inactive | 12.5 (≈ 23.6 µM) | 50 (≈ 94.6 µM) |  |  |  |  | 25 (≈ 47.3 µM) | 
CCCCCCCCCc1ccc(OCCOCCOCCOCCOCCOCCOCCOCCOCCO)cc1 [NONOXYNOL 9] | inactive |  | inactive |  | inactive |  | inactive | inactive |  | 50 (≈ 81.1 µM) | 0.05 |  | 23 (≈ 37.3 µM) |  |  | 
OC(Cn1cncn1)(Cn1cncn1)c1ccc(F)cc1F [FLUCONAZOLE] |  |  |  |  |  |  |  |  |  |  |  | 0.5 (≈ 1.63 µM) |  |  |  | MIC (Candida albicans [5]): 0.25 µg/mL (≈ 0.816 µM); MIC (Candida albicans [6]): 0.5 µg/mL (≈ 1.63 µM); MIC (Candida albicans [7]): 1 µg/mL (≈ 3.27 µM); MIC (Candida albicans [8]): 1 µg/mL (≈ 3.27 µM); MIC (Candida parapsilosis [9]): 1 µg/mL (≈ 3.27 µM); MIC (Candida albicans [10]): 2 µg/mL (≈ 6.53 µM); MIC (Candida albicans [11]): 0.25 µg/mL (≈ 0.816 µM); MIC (Pichia kudriavzevii): 4 µg/mL (≈ 13.1 µM)
CN(CCC(Oc1ccc(C(F)(F)F)cc1)c1ccccc1)CC(O)CSC(=S)N1CCCC1 (configuration not stated) | inactive | inactive | inactive |  | inactive | inactive | inactive | inactive |  |  |  |  |  |  |  | 
CN(CCC(Oc1ccc(C(F)(F)F)cc1)c1ccccc1)CC(O)CSC(=S)N(C)Cc1ccccc1 (configuration not stated) | inactive | inactive | inactive |  | inactive | inactive | inactive | inactive |  |  |  |  |  |  |  | 
CN1CCN(CC(O)CSC(=S)N(C)CCC(Oc2ccc(C(F)(F)F)cc2)c2ccccc2)CC1 (configuration not stated) |  |  |  | 25 (≈ 46.2 µM) |  |  |  |  | 25 (≈ 46.2 µM) | 50 (≈ 92.3 µM) | 0.5 | 50 (≈ 92.3 µM) | 12 (≈ 22.2 µM) | 25 (≈ 46.2 µM) | 25 (≈ 46.2 µM) | 
CN(CCC(Oc1ccc(C(F)(F)F)cc1)c1ccccc1)CC(O)CSC(=S)N1CCCCC1 (configuration not stated) |  | inactive | inactive |  | inactive | inactive | inactive | inactive |  |  |  |  |  | 25 (≈ 47.5 µM) |  | 
CN(CCC(Oc1ccc(C(F)(F)F)cc1)c1ccccc1)C(=S)SCCCl (configuration not stated) |  |  |  | 50 (≈ 112 µM) |  |  |  |  | 12.5 (≈ 27.9 µM) | 25 (≈ 55.8 µM) | 1 | 50 (≈ 112 µM) | > 200 | 50 (≈ 112 µM) | 25 (≈ 55.8 µM) | 
CCN(CC)CCSC(=S)N(C)CCC(Oc1ccc(C(F)(F)F)cc1)c1ccccc1 (configuration not stated) |  |  |  | 6.25 (≈ 12.9 µM) |  |  |  |  | 12.5 (≈ 25.8 µM) | 50 (≈ 103 µM) | 1 | 50 (≈ 103 µM) | 24 (≈ 49.5 µM) | 50 (≈ 103 µM) | 6.25 (≈ 12.9 µM) | 
CN1CCN(C(=S)SCC(O)CN(C)CCC(Oc2ccc(C(F)(F)F)cc2)c2ccccc2)CC1 (configuration not stated) |  |  | inactive |  |  | inactive | inactive | inactive | 25 (≈ 46.2 µM) |  | 1 |  | 6.68 (≈ 12.3 µM) | 12.5 (≈ 23.1 µM) |  | 
CN(CCC(Oc1ccc(C(F)(F)F)cc1)c1ccccc1)C(=S)SCCN1CCOCC1 (configuration not stated) | inactive | inactive | inactive |  | inactive | inactive | inactive | inactive |  |  |  |  |  |  |  | 
CN(C)CCSC(=S)N(C)CCC(Oc1ccc(C(F)(F)F)cc1)c1ccccc1 (configuration not stated) |  |  |  | 25 (≈ 54.8 µM) |  |  |  |  | 6.25 (≈ 13.7 µM) | 50 (≈ 110 µM) | 1 | 50 (≈ 110 µM) | 52 (≈ 114 µM) | 50 (≈ 110 µM) | 12.5 (≈ 27.4 µM) | 
Cc1ncc([N+](=O)[O-])n1CCO [METRONIDAZOLE] | inactive | inactive | inactive |  | inactive | inactive | inactive | inactive |  |  |  |  | 0.54 (≈ 3.16 µM) |  |  | 
CN(CCC(Oc1ccc(C(F)(F)F)cc1)c1ccccc1)C(=S)SCC(O)CN1CCCC1 (configuration not stated) | inactive |  | inactive | 50 (≈ 97.5 µM) |  |  |  |  | 25 (≈ 48.8 µM) | 50 (≈ 97.5 µM) | 0.5 |  | 6.95 (≈ 13.6 µM) |  | 50 (≈ 97.5 µM) | 
CN(CCC(Oc1ccc(C(F)(F)F)cc1)c1ccccc1)C(=S)SCCN1CCCC1 (configuration not stated) |  |  |  | 12.5 (≈ 25.9 µM) |  |  |  |  | 12.5 (≈ 25.9 µM) | 3.12 (≈ 6.46 µM) | 0.05 | 6.25 (≈ 12.9 µM) | 14 (≈ 29 µM) | 3.12 (≈ 6.46 µM) | 25 (≈ 51.8 µM) | MIC (Candida albicans [5]): 6.25 µg/mL (≈ 12.9 µM); MIC (Candida albicans [6]): 3.12 µg/mL (≈ 6.47 µM); MIC (Candida albicans [7]): 6.25 µg/mL (≈ 12.9 µM); MIC (Candida albicans [8]): 6.25 µg/mL (≈ 12.9 µM); MIC (Candida parapsilosis [9]): 3.12 µg/mL (≈ 6.47 µM); MIC (Candida albicans [10]): 6.25 µg/mL (≈ 12.9 µM); MIC (Candida albicans [11]): 6.25 µg/mL (≈ 12.9 µM); MIC (Pichia kudriavzevii): 6.25 µg/mL (≈ 12.9 µM)
CN(CCC(Oc1ccc(C(F)(F)F)cc1)c1ccccc1)C(=S)SCCN1CCCCC1 (configuration not stated) |  |  |  | 12.5 (≈ 25.2 µM) |  |  |  |  | 6.25 (≈ 12.6 µM) | 1.56 (≈ 3.14 µM) | 1 | 3.12 (≈ 6.28 µM) | 13.5 (≈ 27.2 µM) | 1.56 (≈ 3.14 µM) | 6.25 (≈ 12.6 µM) | 
CN(CCC(Oc1ccc(C(F)(F)F)cc1)c1ccccc1)C(=S)[S-].[Na+] (configuration not stated) |  |  | inactive |  | inactive | inactive | inactive | inactive |  |  | 1 |  | 96 | 25 |  | 
CN(CCC(Oc1ccc(C(F)(F)F)cc1)c1ccccc1)C(=S)SCc1ccccc1 (configuration not stated) | inactive |  | inactive |  | inactive | inactive | inactive | inactive |  |  | 1 |  | > 200 |  |  | 
CCN(CC)CC(O)CSC(=S)N(C)CCC(Oc1ccc(C(F)(F)F)cc1)c1ccccc1 (configuration not stated) | inactive |  | inactive | 50 (≈ 97.1 µM) |  |  | inactive |  | 25 (≈ 48.6 µM) | 50 (≈ 97.1 µM) | 0.5 |  | > 200 |  |  | 
